“Also recorded” adds a separate entry of the source.
How the values were obtained:
IL-8 = IL-8 release in THP-1 cells; type: cell-based, human; settings: 5 μM compound; for IL-8 induction with LPS: LPS 1 ng/mL, compared to Veh+LPS; for IL-8 induction, compound alone: without LPS, compared to Veh
Method in brief: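 THP-1 cells were exposed overnight to 5 μM test compound or vehicle (0.5% DMSO), with or without LPS at 1 ng/mL. Secreted IL-8 in a portion of the supernatant was quantified by ELISA.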

NF-κB [1] = experiment: NF-κB activation using THP1-Blue NF-κB cells; type: cell-based, human; settings: for EC50: read-out: EC50 NF-κB induction in the presence of LPS, with LPS (10 ng/mL), THP1-Blue NF-κB cells, SEAP; for EC50 / NF-κB activity (in words, SAR text to Table 1): 20h; for NF-κB activity (in words, SAR text to Table 1): compound alone, 5 μM; for NF-κB induction in the presence of LPS (in words, Fig. 6): compared to compound 1
Method in brief: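 THP1-Blue NF-κB cells carry a stably integrated NF-κB-inducible SEAP. They were plated at 10^5 cells/well in RPMI with 10% FBS, penicillin, streptomycin and Normocin, then treated for 20 h with 5 μM test compound (0.5% DMSO final), alone or with LPS at 10 ng/mL. Supernatant SEAP was read colorimetrically at 630 nm. Signals were two-point normalized: baseline (vehicle or LPS) 100%, reference hit 200%.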

NF-κB [2] = experiment: Confirmatory kinetic screening, cell-based NF-κB FRET assay with LPS; design: species or system human; settings: 12h incubation, 21 HTS actives

| Compound | IL-8 induction with LPS (IL-8) | IL-8 induction, compound alone (IL-8) | EC50 (NF-κB [1]) [nM] | NF-κB enhancement activity at 12h in the presence of LPS (NF-κB [2]) | NF-κB activity (in words, SAR text to Table 1) (NF-κB [1]) | NF-κB induction in the presence of LPS (in words, Fig. 6) (NF-κB [1]) |
| --- | --- | --- | --- | --- | --- | --- |
| Cc1ccc(C)c(-c2csc(NC(=O)c3ccc(S(=O)(=O)N4CCCCC4)cc3)n2)c1 [Compound 1, N-(4-(2,5-dimethylphenyl)thiazol-2-yl)-4-(piperidin-1-ylsulfonyl)benzamide] | significantly enhanced | induced IL-8 | 2300 | most potent | – | – |
| Cc1ccc(Br)c(-c2csc(NC(=O)c3ccc(S(=O)(=O)N4CCCCC4)cc3)n2)c1 [Compound 12d, N-(4-(2-bromo-5-methylphenyl)thiazol-2-yl)-4-(piperidin-1-ylsulfonyl)benzamide] | significantly enhanced | induced IL-8 | 4500 | – | active; also recorded: most active | – |
| CCCC#Cc1sc(NC(=O)c2ccc(S(=O)(=O)N3CCCCC3)cc2)nc1-c1cc(C)ccc1C [Compound 18q, N-(4-(2,5-dimethylphenyl)-5-(pent-1-yn-1-yl)thiazol-2-yl)-4-(piperidin-1-ylsulfonyl)benzamide] | significantly enhanced | induced IL-8 | 1700 | – | very potent; also recorded: most active | – |
| CCCC1CCN(S(=O)(=O)c2ccc(C(=O)Nc3nc(-c4cc(C)ccc4C)cs3)cc2)CC1 [Compound 54h, N-(4-(2,5-dimethylphenyl)thiazol-2-yl)-4-((4-propylpiperidin-1-yl)sulfonyl)benzamide] | significantly enhanced | induced IL-8 | 900 | – | very potent; also recorded: most active | – |
| C#CC1CCN(S(=O)(=O)c2ccc(C(=O)Nc3nc(-c4cc(C)ccc4C)cs3)cc2)CC1 [Compound 68d, N-(4-(2,5-dimethylphenyl)thiazol-2-yl)-4-((4-ethynylpiperidin-1-yl)sulfonyl)benzamide] | – | – | – | – | – | modestly active |
| C#CC1CCN(S(=O)(=O)c2ccc(C(=O)Nc3nc(-c4cc(N=[N+]=[N-])ccc4C)cs3)cc2)CC1 [Compound 69, N-(4-(5-azido-2-methylphenyl)thiazol-2-yl)-4-((4-ethynylpiperidin-1-yl)sulfonyl)benzamide] | – | – | – | – | – | perfect overlapping dose-response curve |

Source: article PMC8992012 (Bioorganic & medicinal chemistry, 2021)
